From ChEMBL document CHEMBL3421565, “β-D-2'-C-Methyl-2,6-diaminopurine Ribonucleoside Phosphoramidates are Potent and Selective Inhibitors of Hepatitis C Virus (HCV) and Are Bioconverted Intracellularly to Bioactive 2,6-Diaminopurine and Guanosine 5'-Triphosphate Forms” (J Med Chem, 2015)

What was measured:
Hepatitis C virus = assay: Antiviral activity against HCV infected in human HuH7 cells assessed as reduction in replicon RNA levels incubated for 5 days by RT-PCR assay; format: functional, organism-based, Hepacivirus hominis; settings: Huh-7, 120 h
Procedure, shortened: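 Huh-7 clone B cells carrying HCV replicon RNA, seeded at 3000 cells/well; compounds added in dose response in triplicate right after seeding. Incubated 5 days at 37 °C, 5% CO₂. Total RNA extracted; replicon RNA and rRNA internal control co-amplified by one-step multiplex real-time RT-PCR. Antiviral effect taken as ΔCt versus no-drug control; cytotoxicity read from rRNA reduction.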

Vero = assay: Cytotoxicity against African green monkey Vero cells assessed as reduction in cell viability incubated for 5 days by Cell-titer 96 aqueous one solution cell proliferation assay; format: cell-based; settings: chlorocebus sabaeus, vero, 120 h
HepG2 [1] = assay: Mitochondrial toxicity in human HepG2 cells assessed as effect on mitochondrial cytochrome c oxidase subunit 2 DNA level incubated for 14 days by real-time PCR method; format: cell-based; settings: hepg2, 336 h
Procedure, shortened: (§1)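 HepG2 cells in DMEM with 4.5 g/L glucose and 10% heat-inactivated FBS, seeded at 5000 cells/well on collagen; compounds added 1 day later at final 1–50 μM. Medium and compound renewed every 3–4 days for 14 days; duplicates in two independent experiments. COXII mtDNA and nuclear β-actin DNA measured by real-time PCR, normalised to untreated control; IC₅₀ calculated.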

HepG2 [2] = assay: Mitochondrial toxicity in human HepG2 cells assessed as effect on nuclear beta-actin DNA level incubated for 14 days by real-time PCR method; format: cell-based; settings: hepg2, 336 h; procedure, shortened: as §1
HepG2 [3] = assay: Mitochondrial toxicity in human HepG2 cells assessed as induction of lactic acid levels at 1 uM incubated for 14 days; format: cell-based; settings: hepg2, 336 h
Procedure, shortened: (§2)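 After 14 days of HepG2 exposure to compound (same culture regimen as the mtDNA assay), lactic acid in culture supernatant quantified with a D-/L-lactic acid kit by absorbance. Results expressed as % lactic acid over % nuclear DNA (β-actin control); mean of triplicates from a single plate.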

HepG2 [4] = assay: Mitochondrial toxicity in human HepG2 cells assessed as induction of lactic acid levels at 10 uM incubated for 14 days; format: cell-based; settings: hepg2, 336 h; procedure, shortened: as §2
HepG2 [5] = assay: Mitochondrial toxicity in human HepG2 cells assessed as induction of lactic acid levels at 50 uM incubated for 14 days; format: cell-based; settings: hepg2, 336 h; procedure, shortened: as §2
[6] = Drug metabolism in human HuH7 cells assessed as 2'-C-Me-DAPN-TP level per million cells at 50 uM incubated for 4 hrs at 37 degC by LC-MS/MS method; format: ADME, cell-based; settings: huh-7, 4 h
Procedure, shortened: (§3)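 Huh-7 cells (after attachment) or freshly plated primary human hepatocytes (after overnight acclimatation), 1 × 10⁶ cells/well, exposed to 50 μM compound for 4 h at 37 °C. Cells washed twice with ice-cold PBS and extracted overnight at −20 °C in 70% methanol containing 20 nM ddATP. Mono-, di- and triphosphates quantified by LC–MS/MS as pmol/10⁶ cells; three replicates.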

[7] = Drug metabolism in human HuH7 cells assessed as 2'-C-Me-GTP level at 50 uM incubated for 4 hrs at 37 degC by LC-MS/MS method; format: ADME, cell-based; settings: huh-7, 4 h; procedure, shortened: as §3
[8] = Drug metabolism in human primary hepatocytes assessed as 2'-C-Me-DAPN-TP level at 50 uM incubated for 4 hrs at 37 degC by LC-MS/MS method; format: ADME, cell-based, Hepatocyte; procedure, shortened: as §3

In the case of CC(C)OC(=O)CCc1ccccc1OP(=O)(N[C@@H](C)C(=O)OC(C)C)OC[C@H]1O[C@@H](n2cnc3c(N)nc(N)nc32)[C@](C)(O)[C@H]1O (stereo partly specified), the EC50 (Hepatitis C virus) is reported as 700 nM, the EC90 (Hepatitis C virus) is reported as 2500 nM and the CC50 (Vero) is reported as > 100000 nM. The CC50 (HepG2 [1]) was > 50000 nM, the CC50 (HepG2 [2]) was > 50000 nM and the Activity (HepG2 [3]) was 90%. The Activity (HepG2 [4]) was 81%, the Activity (HepG2 [5]) was 80% and the Drug metabolism [6] was “metabolite_detected”. For the same compound, the Drug metabolism [7] was “metabolite_detected” and the Drug metabolism [8] was “metabolite_detected”.
